The text below walks through data of ChEMBL document CHEMBL3779815, “Synthesis of newer 1,2,3-triazole linked chalcone and flavone hybrid compounds and evaluation of their antimicrobial and cytotoxic activities” (Eur J Med Chem, 2016).

Data set [1] deals with Candida albicans. Description: Antifungal activity against Candida albicans clinical isolate after 18 to 24 hrs by micro-dilution method. Format: functional. The procedure, abridged:
(§1)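 Microdilution MIC run as the antibacterial protocol but on Sabouraud dextrose […] pH 7.3±0.2; compounds 100 to 0.78 μg/mL in twofold steps; saline-prepared inocula 1-2 × 10⁷ cfu/mL, 0.01 mL added; 37 °C aerobic, 18-24 h; MIC read as lowest concentration without visible growth or turbidity; fluconazole reference.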

The test system of a further data set is Enterococcus faecalis. As to the kind of experiment: Antibacterial activity against Enterococcus faecalis ATCC 29212 after 18 to 24 hrs by micro-dilution assay. Format: functional.
The subject of a further data set is Cryptococcus neoformans. Description: Antifungal activity against Cryptococcus neoformans clinical isolate after 18 to 24 hrs by micro-dilution method. Format: functional. The procedure, abridged: as §1
The subject of another data set is Escherichia coli. Description: Antibacterial activity against Escherichia coli ATCC 35218 after 18 to 24 hrs by micro-dilution method. Format: functional.
For another data set, the system named is Arthrodermataceae. As to the kind of experiment: Antifungal activity against Dermatophyte clinical isolate after 18 to 24 hrs by micro-dilution method. Format: functional. The procedure, abridged: as §1
The next data set relates to Staphylococcus aureus. Description: Antibacterial activity against Staphylococcus aureus […] after 18 to 24 hrs by micro-dilution method. Format: functional.
The subject of the next data set is Aspergillus fumigatus. As to the kind of experiment: Antifungal activity against Aspergillus fumigatus clinical isolate after 18 to 24 hrs by micro-dilution method. Format: functional. The procedure, abridged:
as §1

The test system of the next data set is Aspergillus niger. As to the kind of experiment: Antifungal activity against Aspergillus niger clinical isolate after 18 to 24 hrs by micro-dilution method. Format: functional. The procedure, abridged: as §1
In a further data set the test system is Candida parapsilosis. Description: Antifungal activity against Candida parapsilosis ATCC 22019 after 18 to 24 hrs by micro-dilution method. Format: functional. To be noted: Lodderomyces parapsilosis. The procedure, abridged: as §1
In a further data set the test system is Shigella boydii. Description: Antibacterial activity against Shigella boydii clinical isolate after 18 to 24 hrs by micro-dilution method. Format: functional.
In another data set the test system is Plasmodium falciparum. Description: Antimalarial activity against erythrocytic stage of chloroquine sensitive Plasmodium falciparum 3D7 assessed as inhibition of parasitemia after 48 hrs by Giemsa staining based microscopic analysis. Format: functional, organism-based. The following applies: 3D7, 48 h. The procedure, abridged: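 Asynchronous culture on human O⁺ erythrocytes, 1-1.5% parasitemia, 4% hematocrit, RPMI-1640 with HEPES, NaHCO₃, glutamine, gentamycin, Albumax II; drug 0.10-100 μg/mL, 48 h, 37 °C, medium changed at 24 h; triplicate wells; Giemsa thin smears, about 4,000 erythrocytes counted at 1,000X; % parasitemia inhibition versus control gives IC50.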

Data set [2] relates to Candida albicans. As to the kind of experiment: Antifungal activity against Candida albicans ATCC 90028 after 18 to 24 hrs by micro-dilution method. Format: functional. The procedure, abridged: as §1
A further data set concerns Klebsiella pneumoniae. As to the kind of experiment: Antibacterial activity against Klebsiella pneumoniae ATCC 27736 after 18 to 24 hrs by micro-dilution method. Format: functional.
The nature of data set [3]: Cytotoxicity against human HuH7 cells after 72 hrs by MTT assay. Format: cell-based, Huh-7. The procedure, abridged:
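Huh-7 cells, 4 × 10³/well in DMEM with 10% FBS and penicillin-streptomycin-glutamine; eight 2-fold dilutions 100-0.78 μg/mL, 72 h; MTT added 2-4 h, then isopropanol/Triton X-100/HCl solubilization 2 h dark, RT; absorbance 570 nm; CC50 as mean of at least two experiments in duplicate.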

The subject of the next data set is Candida tropicalis. Description: Antifungal activity against Candida tropicalis ATCC 750 after 18 to 24 hrs by micro-dilution method. Format: functional. The procedure, abridged: as §1
Another data set deals with Pseudomonas aeruginosa. Description: Antibacterial activity against Pseudomonas aeruginosa […] after 18 to 24 hrs by micro-dilution method. Format: functional.

Structures are written as SMILES. ≈ marks a conversion by molar mass, not a printed value. Some results are limits rather than exact numbers.

For `COc1cc(O)c(C(=O)/C=C/c2ccc(OCc3cn(-c4ccc(Cl)cc4)nn3)c(OC)c2)c(OC)c1`, the minimal inhibitory concentration (MIC) is 6.25 µg/mL (≈ 12 µM) in the data set on Candida albicans [1]; greater than 100 µg/mL against Enterococcus faecalis; 12.5 µg/mL (≈ 23.9 µM) in the data set on Cryptococcus neoformans; greater than 100 µg/mL with Escherichia coli; 12.5 µg/mL (≈ 23.9 µM) in the data set on Arthrodermataceae; greater than 100 µg/mL in the data set with Staphylococcus aureus. Moreover, the MIC is 25 µg/mL (≈ 47.9 µM) in the data set on Aspergillus fumigatus; 25 µg/mL (≈ 47.9 µM) in the data set with Aspergillus niger; 12.5 µg/mL (≈ 23.9 µM) against Candida parapsilosis; greater than 100 µg/mL against Shigella boydii; 12.5 µg/mL (≈ 23.9 µM) against Candida albicans [2]; greater than 100 µg/mL with Klebsiella pneumoniae. Moreover, the MIC against Candida tropicalis is 6.25 µg/mL (≈ 12 µM); in the data set with Pseudomonas aeruginosa, greater than 100 µg/mL. Besides, the IC50 in the data set with Plasmodium falciparum came to 5.08 µg/mL (≈ 9.73 µM). Further, the CC50 at 72 h in data set [3] was greater than 100 µg/mL.
For the molecule `COc1cc(O)c(C(=O)/C=C/c2ccc(OC)c(OCc3cn(-c4ccc(F)c(Cl)c4)nn3)c2)c(OC)c1`, the minimal inhibitory concentration (MIC) was greater than 100 µg/mL in the data set on Candida albicans [1]; 100 µg/mL (≈ 185 µM) with Enterococcus faecalis; 100 µg/mL (≈ 185 µM) in the data set with Cryptococcus neoformans; 100 µg/mL (≈ 185 µM) against Escherichia coli; greater than 100 µg/mL against Arthrodermataceae; greater than 100 µg/mL against Staphylococcus aureus. In addition, the MIC with Aspergillus fumigatus, with Aspergillus niger, with Candida parapsilosis, in the data set with Shigella boydii, with Candida albicans [2] and against Klebsiella pneumoniae was greater than 100 µg/mL each time. The minimum inhibitory concentration (MIC) in the data set on Candida tropicalis is 100 µg/mL (≈ 185 µM); against Pseudomonas aeruginosa, greater than 100 µg/mL. In the data set with Plasmodium falciparum, the half-inhibitory concentration (IC50) came out at 7.52 µg/mL (≈ 13.9 µM). The CC50 at 72 h in [3] is greater than 100 µg/mL.
`COc1cc(OC)c2c(=O)cc(-c3ccc(OCc4cn(-c5ccc(F)cc5Cl)nn4)c(OC)c3)oc2c1`: the MIC is 12.5 µg/mL (≈ 23.2 µM) in the data set on Candida albicans [1]; greater than 100 µg/mL in the data set with Enterococcus faecalis; 12.5 µg/mL (≈ 23.2 µM) with Cryptococcus neoformans; 50 µg/mL (≈ 92.9 µM) with Escherichia coli; 25 µg/mL (≈ 46.5 µM) against Arthrodermataceae; 50 µg/mL (≈ 92.9 µM) in the data set with Staphylococcus aureus. The minimal inhibitory concentration (MIC) against Aspergillus fumigatus is 12.5 µg/mL (≈ 23.2 µM); against Aspergillus niger, 12.5 µg/mL (≈ 23.2 µM); in the data set with Candida parapsilosis it was 12.5 µg/mL (≈ 23.2 µM); against Shigella boydii, 50 µg/mL (≈ 92.9 µM); in the data set on Candida albicans [2], 12.5 µg/mL (≈ 23.2 µM); in the data set with Klebsiella pneumoniae, greater than 100 µg/mL. For the same molecule, the minimum inhibitory concentration (MIC) was 12.5 µg/mL (≈ 23.2 µM) against Candida tropicalis and greater than 100 µg/mL against Pseudomonas aeruginosa. In addition, in the data set with Plasmodium falciparum, the IC50 turned out to be 3.85 µg/mL (≈ 7.16 µM). This molecule also registered a CC50 at 72 h in [3] greater than 100 µg/mL.
